Laboratory results as given in ChEMBL document CHEMBL3271990, “Ergot alkaloids. New ergolines as selective dopaminergic stimulants” (1978).
Activity calls are given as the source filed them. No cut-off for these calls is given here.

What was measured:
[1] = test system: Rattus norvegicus; assay: Inhibition of serum prolactin in sc dosed rat after 4 hrs by RIA; assay type: functional
Outline: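 Serum prolactin measured by RIA 4 h after sc dosing, expressed as NIH-RP. ED50 calculated from dose-response relationships.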

[2] = test system: Rattus norvegicus; assay: Inhibition of ovum implantation in sc dosed inseminated rat; assay type: functional
Outline: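 Inseminated rats dosed sc. ED value for inhibition of ovum implantation.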

[3] = test system: Rattus norvegicus; assay: Induction of turning toward intact side in OFA rat model with 6-OH-DA-induced unilateral degeneration of nigrostriatal tract at 1 mg/kg, ip; assay type: functional, organism-based; set-up: dose 1 mg/kg
[4] = test system: Rattus norvegicus; assay: Induction of stereotypy in OFA rat at 10 mg/kg, sc measured every 30 mins for 2 hrs followed by every 60 mins for 7 hrs; assay type: functional, organism-based; set-up: dose 10 mg/kg
Outline: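 Male OFA rats (180-250 g), housed singly in cylinders with wire-netting floor, acclimatized 30 min before dosing. Behaviour observed every 30 min for 2 h, then every 60 min up to 7 h total. Stereotypy (sniffing, licking, biting) scored on Costall et al. scale; total score per rat over 0-7 h. Six rats per dose.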

[5] = test system: Rattus norvegicus; assay: Induction of stereotypy in OFA rat at 30 mg/kg, ip measured every 30 mins for 2 hrs followed by every 60 mins for 7 hrs; assay type: functional, organism-based; set-up: dose 30 mg/kg
Outline: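 Male OFA rats (180-250 g), each in its own cylinder with a wire-netting floor, acclimatized 30 min, then dosed. Observed every 30 min for 2 h, then every 60 min up to 7 h total. Six rats per dose. Sniffing, licking and biting scored with the Costall et al. system and summed as total activity per rat over 0-7 h.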

**Q.** Which results are given for CN1C[C@H](CC#N)C[C@@H]2c3cccc4[nH]cc(c34)C[C@H]21?
**A.** ED50 [1]: 0.06 mg/kg; ED50 [2]: 1 mg/kg; Activity [3]: Active

**Q.** For CN1CCc2cccc3c2[C@H]1Cc1ccc(O)c(O)c1-3, which Activity [4] is on record?
**A.** Active

**Q.** With CN1C[C@@H](CC#N)C[C@H]2c3cccc4[nH]cc(c34)C[C@H]21 as the compound, how does the Activity [5] read?
**A.** Active

**Q.** What about the Activity [3] of the same compound?
**A.** Active

**Q.** Which ED50 [1] does the source give for CC(C)C[C@H]1C(=O)N2CCC[C@H]2[C@]2(O)O[C@](NC(=O)[C@@H]3C=C4c5cccc6[nH]c(Br)c(c56)C[C@H]4N(C)C3)(C(C)C)C(=O)N12 [BROMOCRIPTINE] here?
**A.** 0.007 mg/kg

**Q.** What about the Activity [5] of the same compound?
**A.** Active

**Q.** What about the ED50 [2] of the same compound?
**A.** 0.75 mg/kg

**Q.** Which ED50 [1] does the source give for CN1C[C@@H](CC#N)C[C@@H]2c3cccc4[nH]cc(c34)C[C@H]21 [DELERGOTRILE] here?
**A.** 0.06 mg/kg

**Q.** What about the Activity [5] of the same compound?
**A.** Active

**Q.** And the ED50 [2]?
**A.** 3 mg/kg

**Q.** And the Activity [3]?
**A.** Active

**Q.** Which ED50 [1] does the source give for CN1C[C@H](CC#N)C[C@@H]2c3cccc4[nH]c(Cl)c(c34)C[C@H]21 [LERGOTRILE] here?
**A.** 0.08 mg/kg

**Q.** And the Activity [5]?
**A.** Active

**Q.** And the ED50 [2]?
**A.** 2 mg/kg

**Q.** What about the Activity [3] of the same compound?
**A.** Active

**Q.** Which results are given for CN1C[C@H](CSc2ccccn2)C=C2c3cccc4[nH]cc(c34)C[C@H]21 [TIOMERGINE]?
**A.** ED50 [1]: 1.47 mg/kg; ED50 [2]: 11.5 mg/kg; Activity [3]: Active
